Test results reported in ChEMBL document CHEMBL4725492, “Dioxane-Linked Amide Derivatives as Novel Bacterial Topoisomerase Inhibitors against Gram-Positive Staphylococcus aureus” (ACS Med Chem Lett, 2020).
Values after ≈ are worked out from the molar mass of the structure shown. Active and inactive are the calls of the source. The rule behind the calls is not given here.

System: K562
Experiment: Growth inhibition of human K562 cells incubated for 48 hrs by sulforhodamine B assay
Format: functional
Details: not given

SMILES | INH [µM]
COc1ccc2nccc(CC[C@H]3OC[C@H](NC(=O)c4ccc(C(F)(F)F)cc4)CO3)c2c1 | 6.8

System: Staphylococcus aureus
Experiment: Antibacterial activity against Staphylococcus aureus USA300 by CLSI based agar dilution method
Format: functional
Details: not given

SMILES | MIC [µg/mL]
COc1ccc2nccc(CC[C@H]3OC[C@H](NC(=O)[C@H]4CC[C@H](N)CC4)CO3)c2c1 | > 64
COc1ccc2nccc(CC[C@H]3OC[C@H](NC(=O)C4Cc5ccccc5CO4)CO3)c2c1 (some centres undefined) | > 64
COc1ccc2nccc(CC[C@H]3OC[C@H](NC(=O)[C@H]4CC[C@H](C)CC4)CO3)c2c1 | 8 (≈ 19.4 µM)
COc1ccc2nccc(CC[C@H]3OC[C@H](NC(=O)c4cccnc4)CO3)c2c1 | 128 (≈ 325 µM)
COc1ccc2nccc(CC[C@H]3OC[C@H](NC(=O)c4ccc(Cl)c(Cl)c4)CO3)c2c1 | 0.125 (≈ 0.271 µM)
COc1ccc2nccc(CC[C@H]3OC[C@H](NC(=O)c4ccc(F)cc4)CO3)c2c1 | > 256
COc1ccc2nccc(CC[C@H]3OC[C@H](NC(=O)c4ccccc4Cl)CO3)c2c1 | > 256
COc1ccc2nccc(CC[C@H]3OC[C@H](NC(=O)c4ccc(C(F)(F)F)cc4)CO3)c2c1 | ≤ 0.5

Biological target: T1, DNA gyrase (Staphylococcus aureus) (UniProt P0A0K8+P20831)
Experiment: Inhibition of Staphylococcus aureus DNA gyrase assessed as single-strand break at 20 uM using relaxed pBR322 as substrate by ethidium bromide-based gel electrophoresis
Format: protein-complex assay
Details: not given
Procedure, shortened: (§1)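 S. aureus gyrase-mediated DNA cleavage: compound was incubated with enzyme and DNA, and products were resolved on an ethidium-stained gel into negatively supercoiled, nicked (single-strand break) and linear (double-strand break) forms. Lane fluorescence was corrected for differential band emission. Percent of each form was calculated, and enzyme-only cleavage was subtracted. Concentrations spanned 0.1 nM–200 μM, with a 20 μM single-point screen. Results are mean ± SD or range.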

SMILES | inhibition
COc1ccc2nccc(CC[C@H]3OC[C@H](NC(=O)c4ccc(Cl)c(Cl)c4)CO3)c2c1 | Active
COc1ccc2nccc(CC[C@H]3OC[C@H](NC(=O)c4ccc(C(F)(F)F)cc4)CO3)c2c1 | Active

Biological target: DNA topoisomerase 2-alpha (Homo sapiens, UniProt P11388)
Experiment: Inhibition of human topoisomerase 2alpha
Details: not given
Procedure, shortened: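 Human topoisomerase IIα decatenation activity was tested at a single concentration of 100 μM and reported as percent inhibition.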

SMILES | inhibition (INH)
COc1ccc2nccc(CC[C@H]3OC[C@H](NC(=O)c4ccc(C(F)(F)F)cc4)CO3)c2c1 | Not Active

System: not listed separately
Experiment: Growth inhibition of human K/VP.5 cells incubated for 48 hrs by sulforhodamine B assay
Format: functional
Details: not given

SMILES | INH [µM]
COc1ccc2nccc(CC[C@H]3OC[C@H](NC(=O)c4ccc(C(F)(F)F)cc4)CO3)c2c1 | 8.9

Biological target: T1, DNA gyrase (Staphylococcus aureus)
Experiment: Inhibition of Staphylococcus aureus DNA gyrase assessed as double-strand break at 20 uM using relaxed pBR322 as substrate by ethidium bromide-based gel electrophoresis
Format: protein-complex assay
Details: not given
Procedure, shortened: as §1

SMILES | inhibition
COc1ccc2nccc(CC[C@H]3OC[C@H](NC(=O)c4ccc(Cl)c(Cl)c4)CO3)c2c1 | inactive
COc1ccc2nccc(CC[C@H]3OC[C@H](NC(=O)c4ccc(C(F)(F)F)cc4)CO3)c2c1 | inactive

Biological target: DNA gyrase (Staphylococcus aureus, UniProt P0A0K8+P20831)
Experiment: Inhibition of Staphylococcus aureus DNA gyrase using relaxed pBR322 as substrate by gel electrophoresis
Format: protein-complex assay
Details: not given

SMILES | IC50 [nM]
COc1ccc2nccc(CC[C@H]3OC[C@H](NC(=O)c4ccc(Cl)c(Cl)c4)CO3)c2c1 | 590
COc1ccc2nccc(CC[C@H]3OC[C@H](NC(=O)c4ccc(C(F)(F)F)cc4)CO3)c2c1 | 1100

Biological target: Topoisomerase IV (Staphylococcus aureus, UniProt P0C1S7+P0C1U9)
Experiment: Inhibition of Staphylococcus aureus topoisomerase-4 assessed as reduction in decatenation of kinetoplast DNA agarose gel electrophoresis method
Format: protein-complex assay
Details: not given

SMILES | IC50 [µM]
COc1ccc2nccc(CC[C@H]3OC[C@H](NC(=O)c4ccc(Cl)c(Cl)c4)CO3)c2c1 | > 200
COc1ccc2nccc(CC[C@H]3OC[C@H](NC(=O)c4ccc(C(F)(F)F)cc4)CO3)c2c1 | > 200

System: Staphylococcus aureus
Experiment: Antibacterial activity against Staphylococcus aureus 3527 by CLSI based agar dilution method
Format: functional
Details: not given

SMILES | MIC [µg/mL]
COc1ccc2nccc(CC[C@H]3OC[C@H](NC(=O)[C@H]4CC[C@H](N)CC4)CO3)c2c1 | > 64
COc1ccc2nccc(CC[C@H]3OC[C@H](NC(=O)C4Cc5ccccc5CO4)CO3)c2c1 (some centres undefined) | > 64
COc1ccc2nccc(CC[C@H]3OC[C@H](NC(=O)[C@H]4CC[C@H](C)CC4)CO3)c2c1 | 8 (≈ 19.4 µM)
COc1ccc2nccc(CC[C@H]3OC[C@H](NC(=O)c4cccnc4)CO3)c2c1 | 128 (≈ 325 µM)
COc1ccc2nccc(CC[C@H]3OC[C@H](NC(=O)c4ccc(Cl)c(Cl)c4)CO3)c2c1 | 0.5 (≈ 1.08 µM)
COc1ccc2nccc(CC[C@H]3OC[C@H](NC(=O)c4ccc(F)cc4)CO3)c2c1 | > 256
COc1ccc2nccc(CC[C@H]3OC[C@H](NC(=O)c4ccccc4Cl)CO3)c2c1 | > 256
COc1ccc2nccc(CC[C@H]3OC[C@H](NC(=O)c4ccc(C(F)(F)F)cc4)CO3)c2c1 | ≤ 0.5

System: Staphylococcus aureus
Experiment: Antibacterial activity against Staphylococcus aureus ATCC 29213 by CLSI based agar dilution method
Format: functional
Details: not given

SMILES | MIC [µg/mL]
COc1ccc2nccc(CC[C@H]3OC[C@H](NC(=O)[C@H]4CC[C@H](N)CC4)CO3)c2c1 | > 64
COc1ccc2nccc(CC[C@H]3OC[C@H](NC(=O)C4Cc5ccccc5CO4)CO3)c2c1 (some centres undefined) | > 64
COc1ccc2nccc(CC[C@H]3OC[C@H](NC(=O)[C@H]4CC[C@H](C)CC4)CO3)c2c1 | 4 (≈ 9.7 µM)
COc1ccc2nccc(CC[C@H]3OC[C@H](NC(=O)c4cccnc4)CO3)c2c1 | 256 (≈ 651 µM)
COc1ccc2nccc(CC[C@H]3OC[C@H](NC(=O)c4ccc(Cl)c(Cl)c4)CO3)c2c1 | 0.125 (≈ 0.271 µM)
COc1ccc2nccc(CC[C@H]3OC[C@H](NC(=O)c4ccc(F)cc4)CO3)c2c1 | > 256
COc1ccc2nccc(CC[C@H]3OC[C@H](NC(=O)c4ccccc4Cl)CO3)c2c1 | 256 (≈ 600 µM)
COc1ccc2nccc(CC[C@H]3OC[C@H](NC(=O)c4ccc(C(F)(F)F)cc4)CO3)c2c1 | 0.25 (≈ 0.543 µM)

Biological target: Voltage-gated inwardly rectifying potassium channel KCNH2 (Homo sapiens, UniProt Q12809)
Experiment: Inhibition of human ERG
Details: human

SMILES | INH [µM]
COc1ccc2nccc(CC[C@H]3OC[C@H](NC(=O)c4ccc(C(F)(F)F)cc4)CO3)c2c1 | > 30

System: Staphylococcus aureus
Experiment: Antibacterial activity against Staphylococcus aureus D83N by CLSI based agar dilution method
Format: functional
Details: not given

SMILES | MIC [µg/mL]
COc1ccc2nccc(CC[C@H]3OC[C@H](NC(=O)[C@H]4CC[C@H](N)CC4)CO3)c2c1 | > 64
COc1ccc2nccc(CC[C@H]3OC[C@H](NC(=O)C4Cc5ccccc5CO4)CO3)c2c1 (some centres undefined) | > 64
COc1ccc2nccc(CC[C@H]3OC[C@H](NC(=O)[C@H]4CC[C@H](C)CC4)CO3)c2c1 | > 32
COc1ccc2nccc(CC[C@H]3OC[C@H](NC(=O)c4cccnc4)CO3)c2c1 | 128 (≈ 325 µM)
COc1ccc2nccc(CC[C@H]3OC[C@H](NC(=O)c4ccc(Cl)c(Cl)c4)CO3)c2c1 | > 32
COc1ccc2nccc(CC[C@H]3OC[C@H](NC(=O)c4ccc(F)cc4)CO3)c2c1 | > 256
COc1ccc2nccc(CC[C@H]3OC[C@H](NC(=O)c4ccccc4Cl)CO3)c2c1 | > 256
COc1ccc2nccc(CC[C@H]3OC[C@H](NC(=O)c4ccc(C(F)(F)F)cc4)CO3)c2c1 | > 64
